Tested on: Fibroblast
Assay: Multiplex assay against human fibroblast
Assay type: toxicity, cell-based
Summary of the method: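 Imaging took place on a CQ1 microscope at 37°C and 5% CO2 once compound had been added to live cells stained at seeding with Hoechst33342, BioTracker Green Microtubule Cytoskeleton Dye, MitoTracker Red and Annexin V Alexa Fluor 680. CellPathfinder machine-learning gating classed cells as Hoechst high-intensity objects or normal cells, classed normal cells as having healthy, pyknosed or fragmented nuclei, and classed pyknosed cells as mitotic or apoptotic. Tubulin, mitochondrial-mass and membrane-permeability phenotypes are per cents of the healthy-nucleus cells.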

[1] = 12 h, 1 µM, compound concentration 1 uM, replicate 1
[2] = 12 h, 1 µM, compound concentration 1 uM, replicate 2
[3] = 12 h, 10 µM, compound concentration 10 uM, replicate 1
[4] = 12 h, 10 µM, compound concentration 10 uM, replicate 2
[5] = 24 h, 1 µM, compound concentration 1 uM, replicate 1
[6] = 24 h, 1 µM, compound concentration 1 uM, replicate 2
[7] = 24 h, 10 µM, compound concentration 10 uM, replicate 1
[8] = 24 h, 10 µM, compound concentration 10 uM, replicate 2
[9] = 48 h, 1 µM, compound concentration 1 uM, replicate 1
[10] = 48 h, 1 µM, compound concentration 1 uM, replicate 2
[11] = 48 h, 10 µM, compound concentration 10 uM, replicate 1
[12] = 48 h, 10 µM, compound concentration 10 uM, replicate 2

## C=CC(=O)Nc1cc(-n2c(=O)ccc3cnc4ccc(-c5ccc(NS(C)(=O)=O)cc5)cc4c32)ccc1C
[1]
  Population Apoptotic (%): 52%
  Population Fragmented Nuclei (%): 37%
  Population Healthy Nuclei (%): 32%
  Population Hoechst High Intensity Objects (%): 7%
  Population Membrane Permeable-Phenotype (%): 15%
  Population Mitochondria Different-Phenotype (%): 3%
  Population Mitotic Cells (%): 47%
  Population Normal (%): 92%
  Population Pyknosed Nuclei (%): 29%
  Population Tubulin-Different-Phenotype (%): 30%
  Total Cell Count: 85
[2]
  Population Apoptotic (%): 33%
  Population Fragmented Nuclei (%): 10%
  Population Healthy Nuclei (%): 77%
  Population Membrane Permeable-Phenotype (%): 0%
  Population Mitochondria Different-Phenotype (%): 10%
  Population Mitotic Cells (%): 66%
  Population Pyknosed Nuclei (%): 12%
  Population Tubulin-Different-Phenotype (%): 10%
  Total Cell Count: 53
[3]
  Population Apoptotic (%): 51%
  Population Fragmented Nuclei (%): 30%
  Population Healthy Nuclei (%): 39%
  Population Hoechst High Intensity Objects (%): 8%
  Population Membrane Permeable-Phenotype (%): 32%
  Population Mitochondria Different-Phenotype (%): 13%
  Population Mitotic Cells (%): 48%
  Population Normal (%): 91%
  Population Pyknosed Nuclei (%): 30%
  Population Tubulin-Different-Phenotype (%): 55%
  Total Cell Count: 120
[4]
  Population Apoptotic (%): 76%
  Population Fragmented Nuclei (%): 8%
  Population Healthy Nuclei (%): 54%
  Population Hoechst High Intensity Objects (%): 9%
  Population Membrane Permeable-Phenotype (%): 12%
  Population Mitochondria Different-Phenotype (%): 56%
  Population Mitotic Cells (%): 23%
  Population Normal (%): 90%
  Population Pyknosed Nuclei (%): 36%
  Population Tubulin-Different-Phenotype (%): 52%
  Total Cell Count: 51
[5]
  Population Apoptotic (%): 54%
  Population Fragmented Nuclei (%): 23%
  Population Healthy Nuclei (%): 44%
  Population Hoechst High Intensity Objects (%): 11%
  Population Membrane Permeable-Phenotype (%): 22%
  Population Mitochondria Different-Phenotype (%): 16%
  Population Mitotic Cells (%): 45%
  Population Normal (%): 88%
  Population Pyknosed Nuclei (%): 31%
  Population Tubulin-Different-Phenotype (%): 38%
  Total Cell Count: 78
[6]
  Population Apoptotic (%): 55%
  Population Fragmented Nuclei (%): 11%
  Population Healthy Nuclei (%): 76%
  Population Hoechst High Intensity Objects (%): 2%
  Population Membrane Permeable-Phenotype (%): 3%
  Population Mitochondria Different-Phenotype (%): 15%
  Population Mitotic Cells (%): 44%
  Population Normal (%): 97%
  Population Pyknosed Nuclei (%): 11%
  Population Tubulin-Different-Phenotype (%): 22%
  Total Cell Count: 79
[7]
  Population Apoptotic (%): 50%
  Population Fragmented Nuclei (%): 36%
  Population Healthy Nuclei (%): 39%
  Population Hoechst High Intensity Objects (%): 9%
  Population Membrane Permeable-Phenotype (%): 35%
  Population Mitochondria Different-Phenotype (%): 5%
  Population Mitotic Cells (%): 50%
  Population Normal (%): 90%
  Population Pyknosed Nuclei (%): 23%
  Population Tubulin-Different-Phenotype (%): 50%
  Total Cell Count: 141
[8]
  Population Apoptotic (%): 84%
  Population Fragmented Nuclei (%): 21%
  Population Healthy Nuclei (%): 32%
  Population Hoechst High Intensity Objects (%): 5%
  Population Membrane Permeable-Phenotype (%): 22%
  Population Mitochondria Different-Phenotype (%): 50%
  Population Mitotic Cells (%): 15%
  Population Normal (%): 94%
  Population Pyknosed Nuclei (%): 46%
  Population Tubulin-Different-Phenotype (%): 33%
  Total Cell Count: 59
[9]
  Population Apoptotic (%): 61%
  Population Fragmented Nuclei (%): 32%
  Population Healthy Nuclei (%): 43%
  Population Hoechst High Intensity Objects (%): 6%
  Population Membrane Permeable-Phenotype (%): 25%
  Population Mitochondria Different-Phenotype (%): 3%
  Population Mitotic Cells (%): 38%
  Population Normal (%): 93%
  Population Pyknosed Nuclei (%): 24%
  Population Tubulin-Different-Phenotype (%): 34%
  Total Cell Count: 79
[10]
  Population Apoptotic (%): 0%
  Population Fragmented Nuclei (%): 28%
  Population Healthy Nuclei (%): 65%
  Population Hoechst High Intensity Objects (%): 12%
  Population Membrane Permeable-Phenotype (%): 19%
  Population Mitochondria Different-Phenotype (%): 7%
  Population Mitotic Cells (%): 100%
  Population Normal (%): 87%
  Population Pyknosed Nuclei (%): 6%
  Population Tubulin-Different-Phenotype (%): 21%
  Total Cell Count: 72
[11]
  Population Apoptotic (%): 78%
  Population Fragmented Nuclei (%): 39%
  Population Healthy Nuclei (%): 43%
  Population Hoechst High Intensity Objects (%): 18%
  Population Membrane Permeable-Phenotype (%): 29%
  Population Mitochondria Different-Phenotype (%): 4%
  Population Mitotic Cells (%): 21%
  Population Normal (%): 81%
  Population Pyknosed Nuclei (%): 17%
  Population Tubulin-Different-Phenotype (%): 56%
  Total Cell Count: 135
[12]
  Population Apoptotic (%): 100%
  Population Fragmented Nuclei (%): 56%
  Population Healthy Nuclei (%): 42%
  Population Hoechst High Intensity Objects (%): 15%
  Population Membrane Permeable-Phenotype (%): 33%
  Population Mitochondria Different-Phenotype (%): 1%
  Population Mitotic Cells (%): 0%
  Population Normal (%): 85%
  Population Pyknosed Nuclei (%): 0%
  Population Tubulin-Different-Phenotype (%): 50%
  Total Cell Count: 140

— ChEMBL document CHEMBL4689842, “EUbOPEN Chemogenomics Library wave 1” (2021)
